Tested on: MS2 coat protein
Experiment: apparent Kd, MS2 coat protein; higher = weaker binding; RNA-MaP array; FMN 200 µM where present
Outline: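 Each design was made on Illumina sequencing-chip clusters by stalled E. coli RNA polymerase and titrated with SNAP-549-labelled MS2 coat protein from 0.7 or 1.5 nM, doubling to 3 µM, in the absence and then the presence of constant ligand. The buffer was 100 mM Tris-HCl pH 7.5, 80 mM KCl, 4 mM MgCl2, BSA, DTT, yeast tRNA and Tween-20. The apparent Kd is the median of filtered per-cluster fits of binding curves, with green signal normalised to red-channel RNA signal and control-cluster median Fmax.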

[1] = designed as: OFF switch for flavin mononucleotide, no ligand
[2] = ligand present: flavin mononucleotide, designed as: OFF switch for flavin mononucleotide
[3] = designed as: ON switch for flavin mononucleotide, no ligand
[4] = ligand present: flavin mononucleotide, designed as: ON switch for flavin mononucleotide

Sequence	apparent Kd [1] [nM]	apparent Kd [2] [nM]	apparent Kd [3] [nM]	apparent Kd [4] [nM]
AAUUGAGAGCAGGAUAUAUUCCUGAUGUAUGAAGUAGAAGGGCUCACAUGAGGAUCACCCAUGUGAUCCUGAAU	16.1	18	–	–
UACAUGUGAGGAUAUGUACGAGGCCCUGACGGGUCUCGCAGGCAGAAGGCACAUGAGGAUCACCCAUGUGACCG	24.7	96.6	–	–
CCCUCACAUGAGGAUCACCCAUGUCAGGAUAUUCGACGGUAAAUUGGCCGUCUUAAAGGAAGAAGGGACGUAAC	12.5	17.9	–	–
CCGGAAAUGAAGGAUAUAGGAGUCGAUAGACUCCUAGAAGGUCAUACAUGAGGAUCACCCAUGUGUCCUACCGG	15.8	34.9	–	–
CCUAAGGACACAGGAUAUAGCGUGGUGGCUGGGCUCCAACGGCGAGUGGCGCUAGAAGGGUGACCACAUGAGGAUCACCCAUGU	–	–	537	214
GGUAGAGACGUUAACAUGAGGAUCACCCAUGUCGAAGGAGAUGAGGAUAUCGUAUACGAUGUAUAUGAGAAGGCAUGGUCUGCC	–	–	24.4	11.7
CGUUGUUCCGCAGGAUAUGCAUUGGAUUACAAUGCAGAAGGGCGAUAACAUGAGGAUCACCCAUGUGUGGACAAUGAGGAAGAG	–	–	792	55.2
AAACAGCUAGGAUAUACCCUCCGUGAGACUCCCAAAUCGAAACAUGAGGAUCACCCAUGUAGAAGGAGCUGACG	13.4	12.2	–	–
GCACGGCAUGUAGGAUAUCGAGCGCCGGGCGCUCGAGAAGGACAUGAGGAUCACCCAUGUAUUCUGAGUGACAGAGUGCUGUGC	19	46.8	–	–
AAAACAUGAGGAUCACCCAUGUAAAGAUCGGUUAAUAGAAGUGAGGAUAUACGAAGUUAAAGCUGGUAGAAGGCACUGGGUACA	–	–	34.7	33.2
AAAAAACAUGAGGAUCACCCAUGUCAGGAUAUGAAAAAAAAAAAAAAAAAAAAAAAAAUCAGAAGGGACAAAAA	66.4	36.1	–	–
GGGCUCGGUGUGAGGAUAUGCUCGGGUAAAUCUGGGUAGAAGGCACAUGAGGAUCACCCAUGUAAGCUGGGUCU	33.9	33.9	–	–
CUUUUGUGAGGAUAUUAGUAGUAAAUAUAUAAAAUUACUACUGAGAAGGCACAUGAGGAUCACCCAUGUUCCUC	31.5	194	–	–
AUAAUGUAAGGAUAUCAGUCGACUAGCUGCGGCUAGUCGACUGAGAAGGUACAUGAGGAUCACCCAUGUGUUUC	40.9	183	–	–
ACAUGAGGAUCACCCAUGUGGAGUGAAGAAGGUAGAUACUUAUGACUCUCCCAUGUACAUAGGACUGAGGAUAUUCUAAUAAUU	–	–	30.8	24
GUUAUUUAUGUAGGAUAUGCGAGGCGAGCCUAAGCAGAAGGACAUGAGGAUCACCCAUGUAUUGCGGUUUGUGUUCAGAUCGCU	27.3	84.9	–	–
CAUUAAUUCAUUAUAGUAAUUAUACAGGAUAUGUAACAUGAGGAUCACCCAUGUAUUCUUGGUUAACAGAAGGGUAUUACUUGU	17.5	27.6	–	–
GCCAGAGCAGGAUAUUCAAUAUCACACAUGAGGAUCACCCAUGUCUAUCGAAAGAUAGAGGGAGAAGGGCUCUGGC	64.3	18.3	–	–
GGGAGACAUGAGGAUCACCCAUGUGAAAACGUGGCAGGAUAUCGAUGGAAACCAUACUGUCGAGAAGGGCCUUGUC	–	–	56.7	35.6

Sequence	apparent Kd [1] [nM]	apparent Kd [2] [nM]	apparent Kd [3] [nM]	apparent Kd [4] [nM]
CAAAGACAAGCAGGAUAUCACAUGAGGAUCACCCAUGUCGGGAUCACCUGAGAGUGUUUAUUAAGUGAGAAGGGCUAGAUCACC	17.6	31.2	–	–
AAGAAGUCAGGAUAUCCAGCUCGUCACUUGCGUGAUGAGUUGGAGAAGGGACAUGAGGAUCACCCAUGUAAAGA	56.1	49.3	–	–
CGCUAAUAAUUAAUAUUAAUUGUACAGGAUAUGUUACAUGAGGAUCACCCAUGUAUUGGGUUUAAACAGAAGGGUAUAUUAGCG	191	81.4	–	–
GGGUGCAUCGGAGGAUAUCAUGUAAAUACAUGAGGAUCACCCAUGUCGAUGGAGACAUCGGAGAUUGAGAAGGCCGAUGUACCG	–	–	172	8.99
UAAAAGUGAGGAUAUACAUUAAGGUAAGUCCGGAUGCGAAGACAUGAGGAUCACCCAUGUAGAAGGCACACAAA	32.1	146	–	–
AUACCACGAGGAUAUCGUCUAUUUCACAUGAGGAUCACCCAUGUUAUCUUUGUUUCGUUUCGAGAAGGCGUGUUUU	33.1	23.2	–	–
AUCGUGCUAGGAUAUACAGACGGGUGUAGACGUGCAGGCAAACAUGAGGAUCACCCAUGUAGAAGGAGUAGUUA	159	88.8	–	–
UUUAUAAAGAUAGGAUAUAGUAUAAUAAUUUAAUUAGAAGGAUCACACAUGAGGAUCACCCAUGUAUGAGGAUCACCCAUGUAU	20.4	21.1	–	–
GGACGUCACAUUAACAUGAGGAUCACCCAUGUCAAAAGACAUGAGGAUAUGGAUAAUAAUAUAAACCAGAAGGCAUGGACGUCC	–	–	526	29.2
CAGAGACAAGCAGGAUAUCGACACAUGAGGAUCACCCAUGUUCGUAGGAACCUGGGUCAAGUCUGCGAGAAGGGCUCGUCAGUA	151	159	–	–
GUAGCUAUCGGAGGAUAUUCAUAUCGGAAACGGACAUGAGGAUCACCCAUGUGGCUAAAGCCUUGGGAGAAGGCCGAUAGCUAC	–	–	120	7.75
CCUCGACAUGAGGAUCACCCAUGUAAGGAUAUGUUGACGAGCCAGAAAUGGCUGGUCAACAGAAGGUAUAUGUA	31.9	121	–	–
CUUAGGUGUACAUGAGGAUCACCCAUGUCCCUGGUCAUUAGACAGGAUAUAUGGGCGGUCGCUGCAUAGAAGGGUUAAAUGGGA	–	–	764	591
UGUUGUUCAGGAUAUGAUGUAUAAUACAUGAGGAUCACCCAUGUAGGUCCUGAUUUGGCGUCAGAAGGGAAUGUUG	27.7	31	–	–
AAGCACUGAUAAUAAUGUAGAAAUACAUGAGGAUCACCCAUGUAGGAUAUCGUCAGGAAUACUGACGAGAAGGACAUACAGUGC	16.2	24.7	–	–
CUCCUACAUGAGGAUCACCCAUGUCAGGAUAUCUCAGUGGCGCCUAAAUGUGCCACCCAGAGAAGGGACGUGCA	11.6	15.3	–	–
GUAGCAUACCGAGGAUAUUCAAAUAAUAAAUAAACAUGAGGAUCACCCAUGUGGCGAAAGCCUAGGGAGAAGGCGGAAUGCUAC	–	–	48.2	16.9
ACCGAGACAGAAGGAUAUACAUUGGUUACGCUGUUCGCGUCCUCGACCACAUGAGGAUCACCCAUGUAGAAGGUUUGUAGCGCG	16.5	42.7	–	–
AAUAAACUCACAGGAUAUAGCAGAGGUCGCCUGAACUUACAGGCGACGAUGCUAGAAGGGUGACCACAUGAGGAUCACCCAUGU	–	–	825	136

Sequence	apparent Kd [1] [nM]	apparent Kd [2] [nM]	apparent Kd [3] [nM]	apparent Kd [4] [nM]
UGUCGGAGCAGAGGAUAUUACAUGAGGAUCACCCAUGUAUGAACCAAUAGCUGGAAACAGCAAAGUAAGAAGGCUGCUCCGACA	6.28	79.4	–	–
CGAGGUGGAGUGAGGAUAUCGUGUUCGAAAGAACGUGAGAAGGCACAUGAGGAUCACCCAUGUGAUUCUGCUCG	45.7	270	–	–
AAAAAACAAGGAUAUACGUAUGAGGAUUGUCUUAAUUUUUGACAUGAGGAUCACCCAUGUAGAAGGUGUUAAAA	120	126	–	–
AAUAAACUCACAGGAUAUAGCAUAAGUCGCGUGAACUUACAGGCGACUAUGCUAGAAGGGUGACCACAUGAGGAUCACCCAUGU	–	–	805	158
UCGCUGCGAGGAUAUACAUGAGGAUCACCCAUGUGCGGGUCCGGGUCUUCGUCCAUUGGUAGAAGGCGCAGUGA	45.3	554	–	–
GUAGGCGACCAGAAGGGUGACAUGAGGAUCACCCAUGUAGGUGUGUUCCCGCUUAGGAGCCACCCACAGGAUAUGGUUGGUUAG	–	–	27.6	23.9
CCUGGAGGAAAACAGACGAAGUGGCCAGAAGGUGAAUGCCACAUGAGGAUCACCCAUGUUUCGAUCAAGGAUAUGGUUUCUCAC	–	–	329	161
UAUCAAUUUAUGGGAUUAGAUUAUGAGGAUAUCAUUUUUUUAUACAUGAGGAUCACCCAUGUUUCUGAGAAGGCAUAAUUAAUA	–	–	16.9	6.29
GUAGCUAUCGGAGGAUAUUCAUACCGGAAACGGACAUGAGGAUCACCCAUGUGGAGAAAGCCUUAGGAGAAGGCCGAUAGCUAC	–	–	33	8.9
ACCCAGUUUUGCACUACAUGAGGAUCACCCAUGUGAGCGAGCAGAAGGACGAUGGGUGGAAAAUCGUAGGAUAUGCACUGGGCU	–	–	44.8	12.3
CUUAUGUGAGGAUAUGUACAGAAAAAACUGGGUGUAACUGUACAGAAGGCACAUGAGGAUCACCCAUGUGUAUU	98.5	34.1	–	–
GCAAAAGUCCUGAGGGUAGGAGACAGAAGGGCACCGGGAUCACUCCACAUGAGGAUCACCCAUGUGCAGGAUAUGUCGGCUGAA	22.3	327	–	–
AAUGGGCACCAGAAGGACAUGAGGAUCACCCAUGUAGGAUAUGGGCGUUGAAGAUGUCUGAACGAGUUGCUGGAAGGAUAUGGG	–	–	305	41
UCAUCGGCAGGAUAUACGAAAGGAGAACUUCUGCGCAAGAUACAUGAGGAUCACCCAUGUAGAAGGGUCGUAUG	27.8	88.7	–	–
CGGGAGUCAGGAUAUACGAACAUGUCGCCAGAUGUCAAGGUACAUGAGGAUCACCCAUGUAGAAGGGAGGAGAU	80.6	72.7	–	–
UUCUUUCCUCAUGUACAUGAGGAACAUGAGGAUCACCCAUGUAGAAGGAUUUCAAUUAAAUUAAAAUAGGAUAUACAUAUAUUU	15.8	16.4	–	–
AAAUAGUUAGGAUAUACAUGAGGAUCACCCAUGUGGACUUAUGGCGAUUAAUUUAGUGGUAGAAGGGACUAAAA	37.2	47.6	–	–
AGUCAUGUCCGAGGAUAUGAUGCCGGUUUCUGCAAGCCAACGCGCCCGGCCUCAGAAGGCGGACAUGAGGAUCACCCAUGUAUC	64.9	12.2	–	–

— the EternaBench riboswitch data
